66 compounds from PubChem BioAssay AID686992 (Broad Institute, 2013) can be followed below.

The campaign covered roughly 260,000 compounds. About 960 (0.37%) were called active.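 How the source made its calls: active means mean E-selectin-positive cell signal at least 10% of the positive control, reached in at least 60% of replicates, without over 20% cell loss; inconclusive means no rule given, readout overlaps actives, possibly toxicity-flagged; inactive means the rest, including those meeting only one limit.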 Shown is part of a subset that was picked to be rich in actives.

Sequence of E-selectin (Homo sapiens) (P16581 whole entry, looked up): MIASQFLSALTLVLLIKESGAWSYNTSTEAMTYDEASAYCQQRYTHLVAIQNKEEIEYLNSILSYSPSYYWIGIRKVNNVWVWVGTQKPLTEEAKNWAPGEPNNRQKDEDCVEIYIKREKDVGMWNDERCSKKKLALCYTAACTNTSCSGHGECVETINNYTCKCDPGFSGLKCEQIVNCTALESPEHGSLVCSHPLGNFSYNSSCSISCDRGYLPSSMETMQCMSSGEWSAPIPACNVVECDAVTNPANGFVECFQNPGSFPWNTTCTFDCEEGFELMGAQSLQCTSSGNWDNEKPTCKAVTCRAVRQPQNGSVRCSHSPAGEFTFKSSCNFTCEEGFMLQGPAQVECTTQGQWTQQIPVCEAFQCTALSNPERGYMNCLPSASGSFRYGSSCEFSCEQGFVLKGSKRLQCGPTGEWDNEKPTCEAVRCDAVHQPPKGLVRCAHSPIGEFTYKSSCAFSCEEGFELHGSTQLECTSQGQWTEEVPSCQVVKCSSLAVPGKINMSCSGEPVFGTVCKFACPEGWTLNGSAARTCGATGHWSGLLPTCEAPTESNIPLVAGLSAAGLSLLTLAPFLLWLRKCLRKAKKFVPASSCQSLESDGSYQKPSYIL

This assay concerns the target E-selectin (Homo sapiens) (UniProt P16581). The experiment in a line: E-selectin induction in HUVECs, primary screen, imaging, HUVEC, immunofluorescence imaging, single point (AID 686992).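 Further: signal is the percent of cells scored E-selectin positive by PE staining.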 As to conditions: at 7.58 µM, hits give high values, normalized: neutral wells 0, TNF-alpha wells 100. The gist of the method: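 Test system: HUVEC; input: 3,000 HUVEC/well; measured by: immunofluorescence imaging; read-out: % PE-positive cells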
For the compound `COc1cccc2c1C(=O)c1c(O)c3c(c(O)c1C2=O)CC(O)(C(C)=NNC(=O)c1ccc(Cl)c(Cl)c1)CC3OC1CC(N)C(O)C(C)O1` (stereo unspecified), the activation was 160% (active). `COc1ccc(-c2nnc3n2CCCCC3)cc1`: the activation is 31.2% (active). As for `CCCN1C[C@@H](C)[C@@H](OC)CN(C)C(=O)c2cc(NC(=O)CC(F)(F)F)ccc2OC[C@H]1C`, the figure is 0.11% (inactive); as for `CO[C@@H]1CN(C)C(=O)c2cc(NS(=O)(=O)c3ccc(C)cc3)ccc2OC[C@H](C)N(Cc2nccs2)C[C@@H]1C`, -0.0505% (inactive); as for `CO[C@H]1CN(C)C(=O)c2ccc(NC(C)=O)cc2OC[C@@H](C)N(C(=O)c2ccncc2)C[C@@H]1C`, 0.486% (inactive). As for `C[C@@H]1CN([C@H](C)CO)C(=O)c2cccc(NS(C)(=O)=O)c2O[C@@H]1CN(C)C(=O)Nc1cccc2ccccc12`, the figure is 91.3% (active); as for `COc1ccc(-c2nn(-c3ccccc3)cc2/C=N/Nc2ccccn2)cc1OC`, -1.26% (inactive). As for `Cc1ccc(Nc2nc(Cl)c(C=O)s2)cc1`, the figure is 48.9% (active); as for `COc1ccc(CCN2C(=O)N(c3ccc(OC)cc3)C(=O)C2CC(=O)Nc2ccc(OC)cc2)cc1` (stereo unspecified), 4.19% (inactive). In the case of `CCCCCCNC(=O)O[C@H]1CN(C(=O)OC(C)C)N(C(=O)OC(C)C)[C@@H]2CN(S(=O)(=O)c3ccc(C)cc3)C[C@]12O`, the activation was 0.079% (inactive). As for `COC(=O)C[C@H]1CC[C@H]2[C@@H](COc3ccc(NC(=O)C4CC4)cc3C(=O)N2C)O1`, the figure is 84.9% (active). As for `C[C@H](CO)N1C[C@H](C)[C@@H](CN(C)Cc2ccc(C(F)(F)F)cc2)Oc2ccc(NC(=O)CCC(F)(F)F)cc2C1=O`, the figure is 63.1% (active). Turning to `C[C@@H]1CN([C@H](C)CO)C(=O)Cc2cc(NC(=O)Cc3cn(C)c4ccccc34)ccc2O[C@@H]1CN(C)Cc1ccc(C(F)(F)F)cc1`, the activation is 275% (active). As for `C[C@@H]1CN([C@@H](C)CO)C(=O)c2cc(-c3cccc(F)c3)cnc2O[C@@H]1CN(C)Cc1ccccc1`, the figure is -0.282% (inactive); as for `C[C@H](CO)N1C[C@H](C)[C@@H](CN(C)S(=O)(=O)c2ccc([N+](=O)[O-])cc2)OCc2ccccc2-c2c(n(C)c3ccccc23)C1=O`, 0.251% (inactive); as for `CCCCCCN1C[C@H](O)[C@@H](n2cc(C3CC3)nn2)C[C@@H]1c1ccc(Cl)cc1`, -0.106% (inactive). Next, `Cc1ccc(C)c(NC(=O)CN(C)C(=O)COc2ccc3ccccc3c2)c1`: -0.121% (inactive). As for `CC1CC(=O)Nc2ccccc2N1S(=O)(=O)c1cccs1` (stereo unspecified), the figure is 28.3% (active). With `CN1C(=O)c2cc(NC(=O)C3CCC3)ccc2OC[C@@H]2O[C@@H](CC(=O)NCc3ccccc3F)CC[C@@H]21`, the activation is -0.028% (inactive). `C[C@@H]1CN([C@H](C)CO)C(=O)c2cccc(NC(=O)Nc3cccc4ccccc34)c2O[C@@H]1CN(C)C(=O)Nc1cccc2ccccc12`: the activation was -0.224% (inactive). As for `COc1ccc(-c2ccccc2C2Cc3nnccc3CN2C(=O)Nc2ccccc2)cc1` (stereo unspecified), the figure is -0.134% (inactive).

`O=C(c1ccccc1)N1C[C@H]2[C@@H](c3ccccc31)[C@H](CO)N2Cc1ccccc1F`: the activation is 0.376% (inactive). As for `C[C@@H]1CN([C@@H](C)CO)C(=O)Cc2cc(NC(=O)NC3CCCCC3)ccc2O[C@H]1CN(C)C(=O)Nc1ccc(C(F)(F)F)cc1`, the figure is 0.389% (inactive); as for `O=C(C[C@@H]1C[C@H]2c3cc(NC(=O)NC4CCCC4)ccc3O[C@H]2[C@@H](CO)O1)NC1CCCCC1`, 0.37% (inactive). `C[C@@H]1CN([C@@H](C)CO)C(=O)Cc2cc(NC(=O)C3CC3)ccc2O[C@@H]1CN(C)S(C)(=O)=O`: the activation is -0.338% (inactive). As for `Cn1c(Nc2ccc(F)cc2)nc2cc(-c3ccsc3)sc2c1=O`, the figure is 0.0175% (inactive).

Regarding `COc1ccc(S(=O)(=O)N(C)CC(=O)NCCCN2CCOCC2)cc1Cl`, the activation is 0.0915% (inactive). Regarding `CCOC(=O)[C@H]1Nc2ccc(Cl)cc2[C@@H]2[C@H]1C1CC(c3ccccc31)N2C(=O)OCc1ccccc1` (stereo partly specified), the activation is -3.61% (inactive).

Take `Cc1noc(C)c1NC(=O)Nc1ccc2c(c1)CC(=O)N([C@H](C)CO)C[C@@H](C)[C@@H](CN(C)Cc1ccc(C(F)(F)F)cc1)O2`: the activation was -0.087% (inactive).

In the case of `CN[C@H]1C[C@H]2c3cc(Oc4ccccc4C)ccc3CCN2C(=O)[C@H]1[C@H](C)O`, the activation was -1.54% (inactive). `COCCCNC(=O)C1CCC(CNS(=O)(=O)c2ccc(OC)cc2)CC1` (stereo unspecified): the activation was -0.0375% (inactive). For `O=C(c1cccnc1)N1C[C@@H]2[C@H](c3ccccc31)[C@@H](CO)N2C(=O)Nc1ccc(F)cc1`, the activation is 0.778% (inactive). With `C[C@@H]1CN([C@@H](C)CO)C(=O)Cc2cc(NC(=O)CCC(F)(F)F)ccc2O[C@@H]1CN(C)C(=O)Nc1cccc2ccccc12`, the activation was 0.23% (inactive).

For the compound `COc1ccc(S(=O)(=O)N2C[C@H](O)COC[C@@H]3O[C@H](CC(=O)NCCN4CCCCC4)CC[C@H]32)cc1`, the activation was 0.128% (inactive). Consider `O=Cc1cn(Cc2ccccc2)nc1-c1cccnc1`, for which the activation is 2.7% (inactive).

Regarding `Cc1nc(N2CCN(c3ccccn3)CC2)c2c(C)c(C(=O)Nc3ccc(F)cc3)sc2n1`, the activation is 86% (active). Consider `CCC(=O)Nc1ccc2c(c1)OC[C@H](C)N(CC1CCOCC1)C[C@@H](C)[C@@H](OC)CN(C)C2=O`, for which the activation was 0.195% (inactive). Take `CSc1ncccc1C(=O)N1CCCC(Nc2ccc(F)c(F)c2)C1` (stereo unspecified): the activation was -0.156% (inactive). For `CNS(=O)(=O)c1ccc(NC(=O)C2CC(=O)N(c3ccc(Cl)cc3)C2)cc1` (stereo unspecified), the activation is 35.7% (active). In the case of `C[C@H](CO)N1C[C@H](C)[C@@H](CN(C)Cc2ccc(C(F)(F)F)cc2)Oc2ccc(NC(=O)CCN3CCOCC3)cc2C1=O`, the activation is 3.76% (inactive). As for `C[C@H]1CN([C@@H](C)CO)C(=O)Cc2cc(NC(=O)C3CC3)ccc2O[C@@H]1CN(C)S(=O)(=O)c1cccs1`, the figure is 55.7% (active). As for `C[C@H]1CN([C@@H](C)CO)C(=O)c2cccc(NC(=O)c3cnccn3)c2O[C@H]1CN(C)C(=O)Nc1ccccc1`, the activation is 0.886% (inactive). Turning to `CC(Sc1ccc(S(=O)(=O)N2CCN(C)CC2)cn1)C(=O)NC1CCCC(C)C1C` (stereo unspecified), the activation was -0.0545% (inactive).

As to `C[C@@H]1CN([C@@H](C)CO)C(=O)c2cc(-c3ccccc3F)cnc2O[C@@H]1CN(C)Cc1cccc(F)c1`, the activation was -0.0955% (inactive). As for `O=Cc1cn(-c2ccccc2)nc1-c1ccccn1`, the activation was 31.7% (active).

In the case of `CCCCNC(=O)c1ccccc1NC(=O)C1=C(C)OCCS1`, the activation was 0.108% (inactive). For the compound `COc1ccc(S(=O)(=O)N(C)C[C@H]2Oc3ccc(NC(=O)Nc4c(C)noc4C)cc3CC(=O)N([C@@H](C)CO)C[C@H]2C)cc1`, the activation was -4.24% (inactive). As for `CNC(=O)C1CN(C(=O)c2cccc(S(=O)(=O)N3CCc4ccccc43)c2)c2ccccc2O1` (stereo unspecified), the figure is -0.207% (inactive); as for `C[C@@H]1CN([C@H](C)CO)C(=O)c2cccc(NC(=O)c3cnccn3)c2O[C@@H]1CN(C)Cc1ccncc1`, -11.9% (inactive); as for `COc1ccc(NC(=O)Nc2ccc3c(c2)C(=O)N([C@@H](C)CO)C[C@H](C)[C@@H](CN(C)S(=O)(=O)c2ccc(Cl)cc2)O3)cc1`, 8.29% (inactive). As to `COC(=O)C1=C(C)N(Cc2ccc(C(F)(F)F)cc2)C(=NCc2ccc(C(F)(F)F)cc2)NC1c1cccc(Cl)c1` (stereo unspecified), the activation is -0.458% (inactive). Next, `COc1ccc2c3c([nH]c2c1)[C@@H](CO)N(C)CC31CCN(S(=O)(=O)c2ccc(C)cc2)CC1`: -0.271% (inactive). Consider `Cc1cc(C)n2c(Nc3c(C)cccc3C)c(CCc3ccccc3)nc2n1`, for which the activation is 0.0345% (inactive). As for `C[C@@H]1CN([C@H](C)CO)C(=O)Cc2cc(NC(=O)Nc3ccccc3)ccc2O[C@H]1CN(C)Cc1ccc(Cl)c(Cl)c1`, the figure is 0.392% (inactive); as for `Cc1cc(S(=O)(=O)c2cc3ccc(O)c(C)c3oc2=O)ccc1F`, 69.9% (active).

With `Cc1noc(C)c1NC(=O)Nc1ccc2c(c1)C(=O)N([C@@H](C)CO)C[C@H](C)[C@H](CN(C)S(=O)(=O)c1ccc(Cl)cc1)O2`, the activation was -0.247% (inactive). On to `Cc1cccc(NS(=O)(=O)c2cccc(C(=O)NNC(=O)c3ccccc3O)c2)c1`, for which the activation was -0.07% (inactive). As to `CCOc1cnc(C(=O)NNC(=O)c2ccccc2Br)o1`, the activation is 180% (active). As for `CS(=O)(=O)N1[C@H](CO)[C@H](c2ccccc2)C12CN(C(=O)C1CC1)C2`, the figure is 0.098% (inactive); as for `CC1=C(C(=O)N(C(C)C)C(C)C)CC(CC(=O)NCCCCc2ccccc2)C(=O)N1CCC1=CCCCC1` (stereo unspecified), 1.3% (inactive); as for `CC(=O)N1C[C@@H](CO)[C@@H](N(C)C(=O)C(C)(C)C)C[C@H]1c1ccccc1Br`, -0.326% (inactive).

Take `COc1ccc(NC(=O)C(c2ccncc2)n2c(=O)c(-c3cc4ccccc4[nH]3)nc3ccccc32)cc1` (stereo unspecified): the activation was 0.124% (inactive). With `CCCc1ccc(OCCNC(=O)c2ccccc2Br)cc1`, the activation was 0.473% (inactive).

Regarding `COc1ccc(-c2ccccc2[C@H]2[C@@H](C#N)N(C(=O)C3CCC3)[C@@H]2CO)cc1`, the activation is -0.0965% (inactive).

As to `CCOC(=O)C1C(C)C(C(C)(C)C)N(S(=O)(=O)c2ccc(C)cc2)C1c1ccccc1` (stereo unspecified), the activation is -0.306% (inactive). As for `CC(C)C(c1nnnn1C1CCCCC1)N1CCN(C(=O)c2ccco2)CC1` (stereo unspecified), the activation is 39.5% (active).
